Active and inactive are the calls of the source. The rule behind the calls is not given here. Positions of bridges follow the written chain, without caps; N, C: chain ends. Non-standard residues stand in square brackets, D forms with d. Residues, ends and D or L forms follow the SMILES beside them. Chains are numbered I, II in the order given. Nle = CCCC[C@H](N)C(=O)O

In experiment [1] the target is T1, Neuronal acetylcholine receptor subunit alpha-7 (Homo sapiens, UniProt P36544). The experiment is described as follows: Negative allosteric modulation activity at alpha7 nAChR in human SH-SY5Y cells assessed as inhibition of choline induced intracellular calcium by FLIPR assay. It counts as cell-based.
For experiment [2], the target named is Acetylcholine-binding protein (Lymnaea stagnalis) (UniProt P58154). The experiment is described as follows: Displacement of [3H]-epibatidine from recombinant Lymnaea stagnalis Acetylcholine-binding protein assessed as fold change in inhibition of [3H]-epibatidine binding by radioligand binding assay relative to CTD(21-50). Conditions: filed as negative allosteric modulator. A digest of the protocol:
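Competition binding: peptides displaced [3H]-epibatidine from recombinantly expressed Lymnaea stagnalis AChBP. IC50 came from concentration–response curves. The ratio is each peptide's IC50 divided by the IC50 of the CTD(21–50) reference. Data are means ± SEM of triplicates from three independent experiments.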
(Loss of bound radioactivity is the signal in a displacement assay; it reports binding, not function.)

Experiment [3] deals with Acetylcholine-binding protein (Lymnaea stagnalis, UniProt P58154). Put plainly: Displacement of [3H]-epibatidine from recombinant Lymnaea stagnalis Acetylcholine-binding protein by radioligand binding assay. An outline of the steps:
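Competition binding: peptide concentration series against [3H]-epibatidine bound to recombinantly expressed Ls-AChBP; IC50 taken from concentration–response curves of displacement. Values are means ± SEM of triplicates from three independent experiments.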

Experiment [4] has as its target T1, Neuronal acetylcholine receptor subunit alpha-7. Put plainly: Negative allosteric modulation activity at alpha7 nAChR in human SH-SY5Y cells assessed as fold change in inhibition of choline induced intracellular calcium by FLIPR assay relative to CTD(21-50). Type of experiment: cell-based. Conditions: filed as negative allosteric modulator. Background: A change in cytosolic calcium serves as a functional read-out for many receptors and channels.

Experiment [5] has as its target Acetylcholine-binding protein (Lymnaea stagnalis) (UniProt P58154). Put plainly: Displacement of [3H]-epibatidine from recombinant Lymnaea stagnalis Acetylcholine-binding protein assessed as inhibition of [3H]-epibatidine binding at 40 uM by radioligand saturation binding assay. An outline of the steps:
(§1)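 Saturation binding of [3H]-epibatidine to recombinantly expressed Ls-AChBP was run without peptide and with a fixed peptide concentration (20 μM or 40 μM, depending on the peptide). Data are means ± SEM of triplicates from three independent experiments.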

For experiment [6] the target is unchanged. Put plainly: Displacement of [3H]-epibatidine from recombinant Lymnaea stagnalis Acetylcholine-binding protein assessed as inhibition of [3H]-epibatidine binding by radioligand saturation binding assay. The conditions noted are these: filed as negative allosteric modulator. An outline of the steps:
as §1

For experiment [7] the target is unchanged. The experiment is described as follows: Displacement of [3H]-epibatidine from recombinant Lymnaea stagnalis Acetylcholine-binding protein assessed as inhibition of [3H]-epibatidine binding at 20 uM by radioligand saturation binding assay. A digest of the protocol: as §1

Sequence of Acetylcholine-binding protein (Lymnaea stagnalis) (P58154 whole entry): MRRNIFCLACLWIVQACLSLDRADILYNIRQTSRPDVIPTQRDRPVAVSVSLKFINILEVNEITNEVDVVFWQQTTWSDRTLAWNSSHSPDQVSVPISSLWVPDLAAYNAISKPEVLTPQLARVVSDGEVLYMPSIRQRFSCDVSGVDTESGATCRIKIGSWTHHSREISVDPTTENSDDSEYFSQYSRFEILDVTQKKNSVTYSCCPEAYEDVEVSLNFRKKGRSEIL
T1 sequence (P36544 whole entry): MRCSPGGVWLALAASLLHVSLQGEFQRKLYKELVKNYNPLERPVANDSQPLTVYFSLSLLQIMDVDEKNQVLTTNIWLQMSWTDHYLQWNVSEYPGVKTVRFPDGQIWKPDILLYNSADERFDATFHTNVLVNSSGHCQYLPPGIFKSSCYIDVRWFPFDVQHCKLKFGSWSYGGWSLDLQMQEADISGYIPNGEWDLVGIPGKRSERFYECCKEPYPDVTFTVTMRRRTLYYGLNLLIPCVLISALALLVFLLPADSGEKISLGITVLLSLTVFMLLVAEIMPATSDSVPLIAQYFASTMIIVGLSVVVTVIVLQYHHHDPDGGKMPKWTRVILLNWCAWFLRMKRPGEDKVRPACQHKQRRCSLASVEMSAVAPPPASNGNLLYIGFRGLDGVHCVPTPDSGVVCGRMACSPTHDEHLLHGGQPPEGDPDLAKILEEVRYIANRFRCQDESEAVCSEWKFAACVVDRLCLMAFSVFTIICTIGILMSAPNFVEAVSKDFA
Sequence of Acetylcholine-binding protein (P58154 whole entry): as the sequence (P58154 whole entry) above

`CC[C@H](C)[C@@H]1NC(=O)[C@H](CC(N)=O)NC(=O)[C@H]([C@@H](C)O)NC(=O)[C@H](CCCNC(=N)N)NC(=O)[C@H](CC(=O)O)NC(=O)[C@H](CO)NC(=O)[C@@H]2CCCN2C(=O)[C@H](Cc2c[nH]c3ccccc23)NC(=O)CNC(=O)[C@H](CCCNC(=N)N)NC(=O)[C@@H](N)CSSC[C@H](NC(=O)[C@H](CCC(=O)O)NC(=O)[C@H](CO)NC(=O)[C@H](CCC(=O)O)NC(=O)[C@H](CC(=O)O)NC(=O)[C@@H](N)CC(=O)O)C(=O)N[C@@H]([C@@H](C)CC)C(=O)N[C@@H]([C@@H](C)CC)C(=O)N[C@@H](CC(N)=O)C(=O)N[C@@H]([C@@H](C)O)C(=O)N[C@@H](CCCNC(=N)N)C(=O)N[C@@H](CC(=O)O)C(=O)N[C@@H](CO)C(=O)N2CCC[C@H]2C(=O)N[C@@H](Cc2c[nH]c3ccccc23)C(=O)NCC(=O)N[C@@H](CCCNC(=N)N)C(=O)N[C@H](C(=O)O)CSSC[C@@H](C(=O)N[C@@H](CCC(=O)O)C(=O)N[C@@H](CO)C(=O)N[C@@H](CCC(=O)O)C(=O)N[C@@H](CC(=O)O)C(=O)N[C@@H](CC(=O)O)C(=O)O)NC(=O)[C@H]([C@@H](C)CC)NC1=O` (I: H-CRGWPSDRTNIICESEDD-OH / II: H-DDESECIINTRDSPWGRC-OH; disulfide I:1-II:6, I:13-II:18): the IC50 (as a rule, the midpoint of a concentration-inhibition curve) in experiment [1] was 35 µM.

Take `CCCC[C@@H]1N[C@@H](CO)C(=O)NCC(=O)N[C@H]2CSSC[C@@H]3NC(=O)[C@H](C(C)C)NC(=O)[C@H](Cc4ccc(O)cc4)NC(=O)[C@H](Cc4cnc[nH]4)NC(=O)[C@H](Cc4c[nH]c5ccccc45)NC(=O)[C@H](CCCNC(=N)N)NC(=O)[C@H](CCCNC(=N)N)NC(=O)CNC(=O)[C@H](Cc4cnc[nH]4)NC(=O)CNC(=O)[C@@H]4CSSC[C@H](NC(=O)[C@@H]5CCCN5C(=O)[C@H](CCCNC(=N)N)NC(=O)[C@H](CC(N)=O)NC(=O)CNC(=O)[C@H](CSSC[C@H](NC(=O)[C@@H]5CCCN5C(=O)CN)C(=O)N[C@@H](CO)C(=O)N4)NC(=O)[C@H]([C@@H](C)O)NC3=O)C(=O)N[C@@H](CSSC[C@@H](C(=O)O)NC(=O)[C@H](CCCNC(=N)N)NC(=O)[C@H]([C@@H](C)O)NC(=O)[C@H](CCCNC(=N)N)N[C@@H](CCCC)C(=O)NC2=O)C(=O)NC1=O`: the figures for the fold change (FC) in experiment [2] and in experiment [4] were 2 and 8, respectively. Further, the IC50 in experiment [3] was found to be 10 µM; in experiment [1], 0.023 µM. Besides, the inhibition (usually the share of the control response that was lost under treatment) in experiment [5] was determined as 29%. Moreover, in experiment [6], the result was Active.

With `CC[C@H](C)[C@@H]1NC(=O)[C@H](CC(N)=O)NC(=O)[C@H]([C@@H](C)O)NC(=O)[C@H](CCCNC(=N)N)NC(=O)[C@H](CC(=O)O)NC(=O)[C@H](CO)NC(=O)[C@@H]2CCCN2C(=O)[C@H](Cc2c[nH]c3ccccc23)NC(=O)CNC(=O)[C@H](CCCNC(=N)N)NC(=O)[C@@H](N)CSSC[C@H](N)C(=O)N[C@@H]([C@@H](C)CC)C(=O)N[C@@H]([C@@H](C)CC)C(=O)N[C@@H](CC(N)=O)C(=O)N[C@@H]([C@@H](C)O)C(=O)N[C@@H](CCCNC(=N)N)C(=O)N[C@@H](CC(=O)O)C(=O)N[C@@H](CO)C(=O)N2CCC[C@H]2C(=O)N[C@@H](Cc2c[nH]c3ccccc23)C(=O)NCC(=O)N[C@@H](CCCNC(=N)N)C(=O)N[C@H](C(=O)O)CSSC[C@@H](C(=O)O)NC(=O)[C@H]([C@@H](C)CC)NC1=O` (I: H-CIINTRDSPWGRC-OH / II: H-CRGWPSDRTNIIC-OH; disulfide I:1-II:1, I:13-II:13), the half-inhibitory concentration (IC50) in experiment [1] was found to be 46 µM.

As for `CCCC[C@@H]1NC(=O)[C@H](CO)NC(=O)CNC(=O)[C@@H](NC(=O)[C@H](CCCC)NC(=O)[C@H](CCCNC(=N)N)NC(=O)[C@@H](N)[C@@H](C)O)CSSC[C@@H]2NC(=O)[C@H]([C@@H](C)O)NC(=O)[C@@H]3CSSC[C@@H](C(=O)N4CCC[C@H]4C(=O)NCC(=O)O)NC(=O)[C@H](CO)NC(=O)[C@H](CSSC[C@H](NC(=O)[C@H](CO)NC1=O)C(=O)N1CCC[C@H]1C(=O)N[C@@H](CCCNC(=N)N)C(=O)N[C@@H](CC(N)=O)C(=O)NCC(=O)N3)NC(=O)CNC(=O)[C@H](Cc1cnc[nH]1)NC(=O)CNC(=O)[C@H](CCCNC(=N)N)NC(=O)[C@H](CCCNC(=N)N)NC(=O)[C@H](Cc1c[nH]c3ccccc13)NC(=O)[C@H](Cc1cnc[nH]1)NC(=O)[C@H](Cc1ccc(O)cc1)NC(=O)[C@H](C(C)C)NC2=O` (H-TR[Nle]CGS[Nle]SCPRNGCTCVYHWRRGHGCSCPG-OH; disulfide 4-16, 9-26, 14-28), the IC50 in experiment [3] is 20 µM; in experiment [1], 0.176 µM. For the same compound, in experiment [6], the outcome was Active. For the same compound, the inhibition in experiment [7] stood at 20%.

(Values after ChEMBL document CHEMBL5104215, “Synthesis of full-length homodimer αD-VxXXB that targets human α7 nicotinic acetylcholine receptors” (RSC Med Chem, 2022).)
